Data taken from ChEMBL document CHEMBL5724801, “EUbOPEN Chemogenomics Library - Multiplex” (2024).
Values joined by “and” are separate entries in the source; they are usually repeats but may differ in a detail not shown here. Equal entries are not always repeated.

System: Fibroblast
Test: Multiplex assay against human fibroblast
Format: toxicity, cell-based
Outline: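 Imaging took place on a CQ1 microscope at 37°C and 5% CO2 once compound had been added to live cells stained at seeding with Hoechst33342, BioTracker Green Microtubule Cytoskeleton Dye, MitoTracker Red and Annexin V Alexa Fluor 680. CellPathfinder machine-learning gating classed cells as Hoechst high-intensity objects or normal cells, classed normal cells as having healthy, pyknosed or fragmented nuclei, and classed pyknosed cells as mitotic or apoptotic. Tubulin, mitochondrial-mass and membrane-permeability phenotypes are per cents of the healthy-nucleus cells.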

[1] = 12 h, 1 µM, compound concentration 1 uM
[2] = 12 h, 10 µM, compound concentration 10 uM
[3] = 24 h, 1 µM, compound concentration 1 uM
[4] = 24 h, 10 µM, compound concentration 10 uM
[5] = 48 h, 1 µM, compound concentration 1 uM
[6] = 48 h, 10 µM, compound concentration 10 uM

## CC1(COc2ccc3c(c2)ncn3-c2ccc3cccc(N4CCC(N)CC4)c3n2)COC1 [CRENOLANIB]
[1]
  Population Fragmented Nuclei (%): 27% and 33%
  Population Healthy Nuclei (%): 60% and 47%
  Population Hoechst High Intensity Objects (%): 2% and 4%
  Population Membrane Permeable-Phenotype (%): 0% and 7%
  Population Mitochondria Different-Phenotype (%): 4% and 9%
  Population Mitotic Cells (%): 38% and 81%
  Population Normal (%): 97% and 95%
  Population Pyknosed Nuclei (%): 12% and 18%
  Population Tubulin-Different-Phenotype (%): 48% and 67%
[2]
  Population Apoptotic (%): 33% and 34%
  Population Fragmented Nuclei (%): 21% and 29%
  Population Healthy Nuclei (%): 48% and 40%
  Population Hoechst High Intensity Objects (%): 4% and 13%
  Population Membrane Permeable-Phenotype (%): 2% and 6%
  Population Mitochondria Different-Phenotype (%): 6% and 9%
  Population Mitotic Cells (%): 66% and 65%
  Population Normal (%): 95% and 86%
  Population Pyknosed Nuclei (%): 30%
  Population Tubulin-Different-Phenotype (%): 43% and 48%
[3]
  Population Apoptotic (%): 92% and 50%
  Population Fragmented Nuclei (%): 29% and 41%
  Population Healthy Nuclei (%): 60% and 48%
  Population Hoechst High Intensity Objects (%): 0% and 1%
  Population Membrane Permeable-Phenotype (%): 0% and 4%
  Population Mitochondria Different-Phenotype (%): 9%
  Population Normal (%): 99% and 98%
  Population Pyknosed Nuclei (%): 9% and 10%
  Population Tubulin-Different-Phenotype (%): 61% and 63%
[4]
  Population Apoptotic (%): 36% and 34%
  Population Fragmented Nuclei (%): 23% and 25%
  Population Healthy Nuclei (%): 51% and 46%
  Population Hoechst High Intensity Objects (%): 16% and 17%
  Population Membrane Permeable-Phenotype (%): 0% and 6%
  Population Mitochondria Different-Phenotype (%): 8% and 6%
  Population Mitotic Cells (%): 63% and 65%
  Population Normal (%): 83% and 82%
  Population Pyknosed Nuclei (%): 24% and 28%
  Population Tubulin-Different-Phenotype (%): 23% and 38%
[5]
  Population Fragmented Nuclei (%): 32% and 44%
  Population Healthy Nuclei (%): 60% and 44%
  Population Hoechst High Intensity Objects (%): 1% and 0%
  Population Membrane Permeable-Phenotype (%): 0% and 5%
  Population Mitochondria Different-Phenotype (%): 8% and 7%
  Population Normal (%): 98% and 99%
  Population Pyknosed Nuclei (%): 7% and 12%
  Population Tubulin-Different-Phenotype (%): 55% and 74%
[6]
  Population Apoptotic (%): 42% and 37%
  Population Fragmented Nuclei (%): 16% and 23%
  Population Healthy Nuclei (%): 62% and 42%
  Population Hoechst High Intensity Objects (%): 24% and 21%
  Population Membrane Permeable-Phenotype (%): 1%
  Population Mitochondria Different-Phenotype (%): 6%
  Population Mitotic Cells (%): 57% and 62%
  Population Normal (%): 75% and 78%
  Population Pyknosed Nuclei (%): 21% and 33%
  Population Tubulin-Different-Phenotype (%): 23% and 27%

## CCC(=N\O)/C(C)=C/c1ccc(F)cc1 [A-079]
[1]
  Population Apoptotic (%): 15.91% and 23.08%
  Population Fragmented Nuclei (%): 8.18% and 2.86%
  Population Healthy Nuclei (%): 71.82% and 82.29%
  Population Hoechst High Intensity Objects (%): 0%
  Population Membrane Permeable-Phenotype (%): 3.16% and 4.86%
  Population Mitochondria Different-Phenotype (%): 3.16% and 9.72%
  Population Mitotic Cells (%): 84.09% and 76.92%
  Population Normal (%): 100%
  Population Pyknosed Nuclei (%): 20% and 14.86%
  Population Tubulin-Different-Phenotype (%): 10.13% and 14.58%
  Total Cell Count: 220 and 175
[2]
  Population Apoptotic (%): 11.32% and 27.78%
  Population Fragmented Nuclei (%): 6.99% and 5.71%
  Population Healthy Nuclei (%): 64.52% and 81.43%
  Population Hoechst High Intensity Objects (%): 0%
  Population Membrane Permeable-Phenotype (%): 5.83% and 7.02%
  Population Mitochondria Different-Phenotype (%): 5% and 9.65%
  Population Mitotic Cells (%): 88.68% and 72.22%
  Population Normal (%): 100%
  Population Pyknosed Nuclei (%): 28.49% and 12.86%
  Population Tubulin-Different-Phenotype (%): 13.33% and 21.93%
  Total Cell Count: 186 and 140
[3]
  Population Apoptotic (%): 15.15% and 10.53%
  Population Fragmented Nuclei (%): 10% and 1.7%
  Population Healthy Nuclei (%): 75.65% and 87.5%
  Population Hoechst High Intensity Objects (%): 0%
  Population Membrane Permeable-Phenotype (%): 2.3% and 3.25%
  Population Mitochondria Different-Phenotype (%): 2.87% and 6.49%
  Population Mitotic Cells (%): 84.85% and 89.47%
  Population Normal (%): 100%
  Population Pyknosed Nuclei (%): 14.35% and 10.8%
  Population Tubulin-Different-Phenotype (%): 10.92% and 9.74%
  Total Cell Count: 230 and 176
[4]
  Population Apoptotic (%): 17.14% and 20.83%
  Population Fragmented Nuclei (%): 8.85% and 6.62%
  Population Healthy Nuclei (%): 72.92% and 77.48%
  Population Hoechst High Intensity Objects (%): 0%
  Population Membrane Permeable-Phenotype (%): 10.71% and 3.42%
  Population Mitochondria Different-Phenotype (%): 7.86% and 4.27%
  Population Mitotic Cells (%): 82.86% and 79.17%
  Population Normal (%): 100%
  Population Pyknosed Nuclei (%): 18.23% and 15.89%
  Population Tubulin-Different-Phenotype (%): 19.29% and 19.66%
  Total Cell Count: 192 and 151
[5]
  Population Apoptotic (%): 46.15% and 36.36%
  Population Fragmented Nuclei (%): 10.24% and 4.69%
  Population Healthy Nuclei (%): 84.65% and 89.58%
  Population Hoechst High Intensity Objects (%): 0%
  Population Membrane Permeable-Phenotype (%): 0.47% and 4.65%
  Population Mitotic Cells (%): 53.85% and 63.64%
  Population Normal (%): 100%
  Population Pyknosed Nuclei (%): 5.12% and 5.73%
  Total Cell Count: 254 and 192
[6]
  Population Apoptotic (%): 20% and 36.36%
  Population Fragmented Nuclei (%): 12.33% and 5.62%
  Population Healthy Nuclei (%): 80.82% and 87.5%
  Population Hoechst High Intensity Objects (%): 0%
  Population Membrane Permeable-Phenotype (%): 1.69% and 6.43%
  Population Mitotic Cells (%): 80% and 63.64%
  Population Normal (%): 100%
  Population Pyknosed Nuclei (%): 6.85% and 6.88%
  Population Tubulin-Different-Phenotype (%): 6.78% and 17.86%
  Total Cell Count: 219 and 160
